PGC1a acetyl up = raises PGC1a acetylation signal in U2OS cells; U2OS PGC1a acetylation AlphaScreen, overnight; activation, % at 15.6 µM; 350,000 compounds, 0.21% hits; AID 651723;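 active means every replicate reaching activation of at least 50%, whatever the mean replicate activation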;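 further: hits raise the AlphaScreen acetylation signal above neutral controls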
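Incubation: overnight compound treatment, 37 °C. System: U2OS cells transduced with flag-tagged PGC1a and GCN5 acetyltransferase. Detection: AlphaScreen lysate read. Compound: single-point compound dosing.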
Active calls of the source: *. The entries come from a sample that favours hits as a whole.

SMILES | PGC1a acetyl up
COc1ccc(S(=O)(=O)N(C)C[C@@H]2Oc3cc(C#CC4CC4)ccc3S(=O)(=O)N([C@H](C)CO)C[C@H]2C)cc1 | 59*
COc1ccccc1CN1C[C@@H]2N[C@H](C1)C2c1ccc(-c2ccccc2OC)cc1 (some centres not stated) | 70*
O=c1c2cccnc2n(-c2ccccc2)n1Cc1ccc(Cl)cc1 | -101
CN(c1ncnc(N)c1[N+](=O)[O-])C1CCS(=O)(=O)C1 (configuration not stated) | -58
CC(C)(C)NS(=O)(=O)c1ccc(CCC(=O)N2CCOCC2)cc1 | -46
COc1cccc(C(=O)Nn2cnnc2)c1OC | -75
COCCOc1ccc(C(F)(F)F)cc1NC(=O)CN1C(=O)NC2(CCCc3ccccc32)C1=O (configuration not stated) | -55
COc1cccc(-n2c(-c3cccc(S(=O)(=O)N(C)C)c3)n[nH]c2=S)c1 | -56
CCCCCCCCC(=O)O | -66
COc1ccc(-c2cnc3c(c2)C(=O)N([C@H](C)CO)C[C@@H](C)[C@@H](CN(C)C(=O)Nc2c(C)noc2C)O3)cc1 | -43
O=C(Nc1cccc(S(=O)(=O)N2CCCCC2)c1)c1ccc([N+](=O)[O-])o1 | 226*
COCc1ccc(CN2CCC(n3nccc3NC(=O)c3ccc4c(c3)OCO4)CC2)o1 | 54*
CN(C)CCCN(C(=O)CCOc1ccccc1)c1nc2ccc(F)cc2s1 | -50
NCCCn1c(C(=O)c2cc(Cl)c(N)c(Cl)c2)c2ccc([N+](=O)[O-])cc2[n+]1[O-] | -54
CC1(Cc2cc(Cl)ccc2C(F)(F)F)C(=O)Nc2ccc(S(=O)(=O)NC3CCCCC3)cc21 (configuration not stated) | 86*
O=C(Cn1c2ccccc2c(=O)c2ccccc21)N/N=C/c1cc([N+](=O)[O-])ccc1N1CCCCCC1 | 53*
CCOc1ccc(CN2CCNC(=O)C2CC(=O)NCc2ccccn2)cc1 (configuration not stated) | -48
Cc1ccc2c(Cl)cc(Cl)c(OCc3c(C)noc3C)c2n1 | -45
CCCCN(CCCC)CCNC(=O)c1ccc2nc(-c3ccccc3NC(C)=O)c(=O)[nH]c2c1 | -42
Cc1ccc(OCC(=O)N/N=C/c2ccc([N+](=O)[O-])o2)cc1 | 84*
CCCCCC(=O)N/N=C/c1ccc([N+](=O)[O-])o1 | 105*
CCOC(=O)C1CCN(C2=NC(=O)/C(=C/c3ccc(O)cc3)S2)CC1 | -41
Cc1ccc(Nc2nc(-c3c(C)nc4ncccn34)cs2)cc1 | 80*
C[C@H]([C@@H](N)C(=O)N[C@@H](C(=O)O)[C@@H]1O[C@H](n2ccc(=O)[nH]c2=O)[C@@H](O)[C@H]1O)[C@@H](O)c1ccc(O)cn1 | -46
COc1ccc(-c2cnc3c(c2)C(=O)N([C@H](C)CO)C[C@H](C)[C@@H](CN(C)C(=O)C2CCC2)O3)cc1 | -44
SMILES | PGC1a acetyl up
CCOc1ccc2nc(NCCCNC(=O)c3cc(OC)c(OC)c(OC)c3)c(C#N)cc2c1 | -42
COC(=O)c1cc(C(=O)N2CCN(c3cccc(Cl)c3)CC2)cc([N+](=O)[O-])c1 | 78*
COc1ccc2sc(C)[n+](C)c2c1 | -55
Cc1cc(C)nc(NC(=O)NS(=O)(=O)Nc2ccc(Br)cn2)n1 | -44
CC(=O)C1=C(O)C(=O)N(Cc2ccco2)C1c1cccc(F)c1 (configuration not stated) | -51
Nc1ccccc1Oc1ncc(C(F)(F)F)cc1Cl | -46
Cc1ccc2[nH]c3ccccc3c(=O)c2c1 | 68*
COc1ccc(NC(=O)Cn2ncc(Cl)c(Cl)c2=O)cc1S(=O)(=O)N1CCOCC1 | 105*
Cn1c(Cl)cnc1C1CC(=O)c2cc(Cl)ccc2O1 (configuration not stated) | 71*
COc1ccc(C2NC(=S)NC3=C2CCCC3=C2SCCS2)cc1 (configuration not stated) | -45
COC(=O)c1cccc2c1-c1ccccc1/C2=N/O | -75
O=C(Nc1cccc(NC(=O)c2cccs2)c1)c1ccc([N+](=O)[O-])o1 | 94*
Cc1ccc(-n2cccc2C(=S)N=P(N(C)C)(N(C)C)N(C)C)cc1 | -85
COCCNC(=O)CCc1c(C)nc2c(c(C)nn2-c2ccc(C)c(C)c2)c1C | -78
CCC(=O)NC(c1cccs1)c1ccc2cccnc2c1O (configuration not stated) | -47
Cc1cc(C)cc(C(=O)Nc2ccc3[nH]c(=O)[nH]c3c2)c1 | -48
COc1cc(NC(=S)NN2CCOCC2)cc(OC)c1 | -61
N#CC(C#N)=c1ccc2c(c1)NC1(CCCCC1)N=2 | 162*
S=C1NC2=C(CCCC2=C2SCCS2)C(c2ccccc2)N1 (configuration not stated) | -41
Cc1cc(Br)c(OCc2ccc(C(=O)N/N=C/c3ccc[nH]3)cc2)c(Br)c1 | -87
CCC(=O)N[C@H]1CC[C@H](CC(=O)OC)O[C@H]1CO | -43
C[C@@H]1CN([C@H](C)CO)S(=O)(=O)c2ccc(C3=CCCCC3)cc2O[C@H]1CN(C)Cc1ccccc1 | -43
Cc1ccc(S(=O)(=O)N2CCN(C(=O)N3CCOCC3)CC2)cc1C | -42
Cc1ccc(S(=O)(=O)N2CCN(S(=O)(=O)c3ccc(C)cc3)C2c2ccccc2)cc1 | 110*
COc1ccc(C(NC(=O)c2c(F)c(F)c(F)c(F)c2F)c2ccccc2)cc1 (configuration not stated) | -85
SMILES | PGC1a acetyl up
O=C(C[C@H]1C[C@@H]2c3cc(NS(=O)(=O)c4ccc(F)cc4)ccc3O[C@@H]2[C@@H](CO)O1)N1CCc2ccccc2C1 | -50
C[C@@H]1CN([C@H](C)CO)S(=O)(=O)c2ccc(C#CC3CCCC3)cc2O[C@H]1CN(C)C | 52*
O=C(NC1=NCCS1)C1CC(=O)N(c2ccccc2)C1 (configuration not stated) | 68*
C[C@@H]1CN([C@H](C)CO)C(=O)c2cc(NC(=O)Nc3ccc(F)cc3)ccc2O[C@@H](C)CCCCO[C@@H]1CN(C)C(=O)NC1CCCCC1 | -53
C=CC[C@@H](CC(=O)N[C@@H](CO)Cc1ccccc1)C(=O)N[C@@H](COC(=O)[C@@H](CC=C)CC(=O)OC(C)(C)C)Cc1c[nH]c2ccccc12 | 155*
O=S(=O)(Nc1ccccn1)c1ccc(-n2cccn2)cc1 | -46
CCCOc1cccc(C(=O)Nc2cc(NC(=O)c3ccco3)ccc2OC)c1 | 61*
CN(C)c1ccc(/C=N/N(CCC#N)C2=NS(=O)(=O)c3ccccc32)cc1 | -52
CC(C)OC(=O)CSc1nc2cccnc2n1-c1ccc(F)cc1 | 53*
CO[C@H]1CN(C)C(=O)c2ccc(NS(=O)(=O)c3ccccc3)cc2OC[C@@H](C)N(C(=O)NC(C)C)C[C@@H]1C | -52
COc1ccccc1NC(=O)CCC(=O)Nc1ccccc1OC | 54*
C[C@@H]1CN([C@H](C)CO)C(=O)c2cc(-c3ccccc3)cnc2O[C@@H]1CN(C)C(=O)Cc1ccccc1 | -42
CN1CCN(/N=C/c2ccc(OCc3ccccc3)cc2)CC1 | -41
Cc1ccc2oc(Nc3nc(C)c(C)c(C)n3)nc2c1 | -41
Cc1ccc(C)c(NC(=S)Nc2cccc3cnccc23)c1 | -51
S=c1[nH]nc(-c2cc(-c3ccccc3)n[nH]2)n1/N=C/C(Br)=C/c1ccccc1 | 241*
CCCCN(C(=O)CCC(=O)Nc1cc(C)on1)C(C(=O)NC1CCCC1)c1ccc(OC)cc1 (configuration not stated) | -46
O=C(Cc1ccc([N+](=O)[O-])cc1)N/N=C/c1ccc([N+](=O)[O-])o1 | 302*
CCOC(=O)CCc1c(C)c2ccc(O)cc2oc1=O | 74*
Cc1nc2ncnn2c(C)c1CCC(=O)N1CCN(c2ccccn2)CC1 | -43
CCOC(=O)N1CCN(C(=O)C(NS(=O)(=O)c2cccc3nsnc23)c2ccccc2)CC1 (configuration not stated) | 59*

Source: PubChem
